# Experimental data from ChEMBL document CHEMBL4316659, “Selective Antiproliferative Withanolides from Species in the Genera Eriolarynx and Deprea” (J Nat Prod, 2019).
# Tests used:
# [1] = Ratio of GI50 for antiproliferative activity against human hTERT-BJ cells incubated for 48 hrs by SRB assay to GI50 for antiproliferative activity against human A549 cells incubated for 48 hrs by SRB assay
# Procedure, shortened: (§1)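 Selectivity is GI50 in the nontumor BJ-hTERT fibroblasts divided by GI50 in each tumor line. All values come from the same 48 h SRB assay, with 0.01−100 μM serial dilutions.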
# [2] = Ratio of GI50 for antiproliferative activity against human hTERT-BJ cells incubated for 48 hrs by SRB assay to GI50 for antiproliferative activity against human T47D cells incubated for 48 hrs by SRB assay; format: toxicity, cell-based; conditions: hTERT-BJ cells versus T47D cells, read-out: RatioGI50; procedure, shortened: as §1
# [3] = test system: SW1573; assay: Antiproliferative activity against human SW1573 cells incubated for 48 hrs by SRB assay; format: functional; conditions: SW1573, 48 h
# Procedure, shortened: (§2)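 Cells kept in RPMI 1640 with 5% FBS and 2 mM L-glutamine at 37 °C under 5% CO2. Seeded at 2500 (A549, HBL-100, HeLa, SW1573) or 5000 (T-47D, WiDr, BJ-hTERT) cells/well and left 24 h. Compounds added as serial dilutions (0.01−100 μM) for 48 h. SRB staining read at 530 and 620 nm. GI50 calculated by NCI formulas. Mean of at least two independent experiments ± SD.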
# [4] = Ratio of GI50 for antiproliferative activity against human hTERT-BJ cells incubated for 48 hrs by SRB assay to GI50 for antiproliferative activity against human SW1573 cells incubated for 48 hrs by SRB assay; format: toxicity, cell-based; conditions: hTERT-BJ cells versus SW1573 cells, read-out: RatioGI50; procedure, shortened: as §1
# [5] = Ratio of GI50 for antiproliferative activity against human hTERT-BJ cells incubated for 48 hrs by SRB assay to GI50 for antiproliferative activity against human HBL100 cells incubated for 48 hrs by SRB assay; procedure, shortened: as §1
# [6] = test system: SW1573; assay: Antiproliferative activity against human SW1573 cells incubated for 48 hrs in absence of P-gp and CYP3A4/5 inhibitor verapamil by SRB assay; format: functional; conditions: SW1573, 48 h
# Procedure, shortened: (§3)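 Wild-type SW1573 (2500 cells/well) and P-gp-overexpressing SW1573/Pgp (5000 cells/well) in RPMI 1640 with 5% FBS. Seeded 24 h, then exposed 48 h to serial dilutions (0.01−100 μM) with or without 10 μM verapamil (final) in the medium. Paclitaxel and vinblastine were reference drugs. SRB read at 530/620 nm. GI50 by NCI formulas, mean of at least two independent experiments ± SD.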
# [7] = test system: T47D; assay: Antiproliferative activity against human T47D cells incubated for 48 hrs by SRB assay; format: functional; procedure, shortened: as §2
# [8] = test system: SW1573; assay: Antiproliferative activity against human SW1573 cells over-expressing P-gp incubated for 48 hrs in presence of P-gp and CYP3A4/5 inhibitor verapamil by SRB assay; format: functional; conditions: SW1573, 48 h; procedure, shortened: as §3
# [9] = test system: SW1573; assay: (§4) Resistance factor, ratio of GI50 for Antiproliferative activity against human SW1573 cells over-expressing P-gp incubated for 48 hrs in presence of P-gp and CYP3A4/5 inhibitor verapamil by SRB assay to GI50 for antiproliferative activity against human SW1573 cells incubated for 48 hrs in presence of P-gp and CYP3A4/5 inhibitor verapamil by SRB assay; format: functional
# Procedure, shortened: (§5)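 Resistance factor is GI50 in SW1573/Pgp divided by GI50 in wild-type SW1573. Both come from 48 h SRB assays, run with 10 μM verapamil (final) or without it.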
# [10] = Ratio of GI50 for antiproliferative activity against human hTERT-BJ cells incubated for 48 hrs by SRB assay to GI50 for antiproliferative activity against human WiDr cells incubated for 48 hrs by SRB assay; format: toxicity, cell-based; conditions: hTERT-BJ cells versus WiDr cells, read-out: RatioGI50; procedure, shortened: as §1
# [11] = test system: SW1573; assay: as §4, with “absence” for “presence”; format: functional; procedure, shortened: as §5
# [12] = test system: HeLa; assay: Antiproliferative activity against human HeLa cells incubated for 48 hrs by SRB assay; format: functional; procedure, shortened: as §2
# [13] = test system: SW1573; assay: Antiproliferative activity against human SW1573 cells over-expressing P-gp incubated for 48 hrs in absence of P-gp and CYP3A4/5 inhibitor verapamil by SRB assay; format: functional; conditions: SW1573, 48 h; procedure, shortened: as §3
# [14] = test system: HBL-100; assay: Antiproliferative activity against human HBL100 cells incubated for 48 hrs by SRB assay; format: functional; conditions: HBL-100, 48 h; procedure, shortened: as §2
# [15] = Ratio of GI50 for antiproliferative activity against human hTERT-BJ cells incubated for 48 hrs by SRB assay to GI50 for antiproliferative activity against human HeLa cells incubated for 48 hrs by SRB assay; format: toxicity, cell-based; conditions: hTERT-BJ cells versus HeLa cells, read-out: RatioGI50; procedure, shortened: as §1
# [16] = test system: A549; assay: Antiproliferative activity against human A549 cells incubated for 48 hrs by SRB assay; format: functional; conditions: A549, 48 h; procedure, shortened: as §2
# [17] = test system: SW1573; assay: Antiproliferative activity against human SW1573 cells incubated for 48 hrs in presence of P-gp and CYP3A4/5 inhibitor verapamil by SRB assay; format: functional; conditions: SW1573, 48 h; procedure, shortened: as §3
# [18] = Antiproliferative activity against human hTERT-BJ cells incubated for 48 hrs by SRB assay; format: cell-based; procedure, shortened: as §2
# [19] = test system: WiDr; assay: Antiproliferative activity against human WiDr cells incubated for 48 hrs by SRB assay; format: functional; procedure, shortened: as §2
GI50 [3] [µM],GI50 [6] [µM],GI50 [7] [µM],GI50 [8] [µM],GI50 [12] [µM],GI50 [13] [µM],GI50 [16] [µM],GI50 [17] [µM],SMILES,RatioGI50 [1],selectivity ratio at 48 h [2],selectivity ratio at 48 h [4],RatioGI50 [5],RatioGI50 [9],selectivity ratio at 48 h [10],RatioGI50 [11],GI50 [14] [µM],selectivity ratio at 48 h [15],GI50 at 48 h [18] [µM],GI50 [19] [µM]
3.3,3,3.9,2.3,3.2,3.3,3.1,3.5,CO[C@H]1O[C@@](C)([C@H]2CC(C)=C(C)C(=O)O2)[C@H]2CC[C@H]3[C@@H]4[C@@H](O)C=C5[C@@H](O)C=CC(=O)[C@]5(C)[C@H]4CC[C@]123,2 - 10,2 to 10,2 to 10,2 - 10,0.7,2 to 10,1.1,3.6,2 to 10,> 10,> 10
4.1,3.4,> 10,3.2,5.3,3.2,> 10,4.2,CC1=C(C)C(=O)O[C@@H]([C@](C)(O)[C@H]2CC[C@H]3[C@@H]4[C@@H](O)C=C5[C@@H](O)C=CC(=O)[C@]5(C)[C@H]4CC[C@]23C)C1,2 - 10,2 to 10,2 to 10,2 - 10,0.8,2 to 10,0.9,4.8,2 to 10,> 10,> 10
